Assay results: ChEMBL document CHEMBL5724801, “EUbOPEN Chemogenomics Library - Multiplex” (2024)
Where “and” joins values, the source holds several entries; their conditions need not be identical. Equal entries are not always repeated.

System: Fibroblast
Experiment: Multiplex assay against human fibroblast
Type: toxicity, cell-based
Method in brief: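 With compound added, live cells were imaged on a CQ1 microscope at 37°C and 5% CO2; staining with Hoechst33342, BioTracker Green Microtubule Cytoskeleton Dye, MitoTracker Red and Annexin V Alexa Fluor 680 had been done at seeding. The CellPathfinder machine-learning gating scheme split cells into Hoechst high-intensity objects or normal cells, normal cells into healthy, pyknosed or fragmented nuclei, and pyknosed cells into mitotic or apoptotic. The tubulin, mitochondrial-mass and membrane-permeability phenotypes are per cents of healthy-nucleus cells.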

[1] = 12 h, 1 µM, compound concentration 1 uM
[2] = 12 h, 10 µM, compound concentration 10 uM
[3] = 24 h, 1 µM, compound concentration 1 uM
[4] = 24 h, 10 µM, compound concentration 10 uM
[5] = 48 h, 1 µM, compound concentration 1 uM
[6] = 48 h, 10 µM, compound concentration 10 uM

Structure (SMILES): CCCCC(=O)N(Cc1ccc(-c2ccccc2-c2nnn[nH]2)cc1)[C@H](C(=O)O)C(C)C
- Population Apoptotic (%) [1]: 45% and 44%
- Population Fragmented Nuclei (%) [1]: 9% and 21%
- Population Healthy Nuclei (%) [1]: 74% and 54%
- Population Hoechst High Intensity Objects (%) [1]: 4% and 3%
- Population Membrane Permeable-Phenotype (%) [1]: 0% and 8%
- Population Mitochondria Different-Phenotype (%) [1]: 0% and 6%
- Population Mitotic Cells (%) [1]: 54% and 55%
- Population Normal (%) [1]: 95% and 96%
- Population Pyknosed Nuclei (%) [1]: 16% and 24%
- Population Tubulin-Different-Phenotype (%) [1]: 20% and 36%
- Total Cell Count [1]: 143 and 156
- Population Apoptotic (%) [2]: 37%
- Population Fragmented Nuclei (%) [2]: 20% and 27%
- Population Healthy Nuclei (%) [2]: 56% and 42%
- Population Hoechst High Intensity Objects (%) [2]: 0% and 3%
- Population Membrane Permeable-Phenotype (%) [2]: 3% and 11%
- Population Mitochondria Different-Phenotype (%) [2]: 3% and 11%
- Population Mitotic Cells (%) [2]: 62%
- Population Normal (%) [2]: 100% and 96%
- Population Pyknosed Nuclei (%) [2]: 22% and 29%
- Population Tubulin-Different-Phenotype (%) [2]: 23% and 51%
- Total Cell Count [2]: 106 and 130
- Population Apoptotic (%) [3]: 66% and 38%
- Population Fragmented Nuclei (%) [3]: 15% and 21%
- Population Healthy Nuclei (%) [3]: 70% and 52%
- Population Hoechst High Intensity Objects (%) [3]: 0% and 2%
- Population Membrane Permeable-Phenotype (%) [3]: 1% and 2%
- Population Mitochondria Different-Phenotype (%) [3]: 2% and 1%
- Population Mitotic Cells (%) [3]: 33% and 61%
- Population Normal (%) [3]: 99% and 97%
- Population Pyknosed Nuclei (%) [3]: 14% and 25%
- Population Tubulin-Different-Phenotype (%) [3]: 17% and 25%
- Total Cell Count [3]: 146 and 145
- Population Apoptotic (%) [4]: 48% and 35%
- Population Fragmented Nuclei (%) [4]: 18% and 25%
- Population Healthy Nuclei (%) [4]: 56% and 44%
- Population Hoechst High Intensity Objects (%) [4]: 2% and 4%
- Population Membrane Permeable-Phenotype (%) [4]: 0% and 9%
- Population Mitochondria Different-Phenotype (%) [4]: 1% and 10%
- Population Mitotic Cells (%) [4]: 51% and 64%
- Population Normal (%) [4]: 97% and 95%
- Population Pyknosed Nuclei (%) [4]: 25% and 29%
- Population Tubulin-Different-Phenotype (%) [4]: 31% and 65%
- Total Cell Count [4]: 110 and 130
- Population Apoptotic (%) [5]: 80% and 40%
- Population Fragmented Nuclei (%) [5]: 18% and 27%
- Population Healthy Nuclei (%) [5]: 71% and 51%
- Population Hoechst High Intensity Objects (%) [5]: 6% and 3%
- Population Membrane Permeable-Phenotype (%) [5]: 0% and 1%
- Population Mitochondria Different-Phenotype (%) [5]: 1% and 3%
- Population Mitotic Cells (%) [5]: 20% and 59%
- Population Normal (%) [5]: 93% and 96%
- Population Pyknosed Nuclei (%) [5]: 10% and 21%
- Population Tubulin-Different-Phenotype (%) [5]: 17% and 33%
- Total Cell Count [5]: 153 and 155
- Population Apoptotic (%) [6]: 64% and 57%
- Population Fragmented Nuclei (%) [6]: 28% and 39%
- Population Healthy Nuclei (%) [6]: 56% and 39%
- Population Hoechst High Intensity Objects (%) [6]: 4%
- Population Membrane Permeable-Phenotype (%) [6]: 0% and 7%
- Population Mitochondria Different-Phenotype (%) [6]: 5%
- Population Mitotic Cells (%) [6]: 35% and 42%
- Population Normal (%) [6]: 95%
- Population Pyknosed Nuclei (%) [6]: 15% and 20%
- Population Tubulin-Different-Phenotype (%) [6]: 30% and 69%
- Total Cell Count [6]: 112 and 141

Structure (SMILES): COc1ccc2c(c1)C(C(=O)N(Cc1ccc(N(C)C)cc1)c1ccc(C(C)C)cc1)CCC2.Cl (configuration not stated)
- Population Apoptotic (%) [1]: 57% and 45%
- Population Fragmented Nuclei (%) [1]: 15% and 20%
- Population Healthy Nuclei (%) [1]: 72% and 55%
- Population Hoechst High Intensity Objects (%) [1]: 1% and 5%
- Population Membrane Permeable-Phenotype (%) [1]: 1% and 5%
- Population Mitochondria Different-Phenotype (%) [1]: 7% and 15%
- Population Mitotic Cells (%) [1]: 42% and 54%
- Population Normal (%) [1]: 98% and 94%
- Population Pyknosed Nuclei (%) [1]: 11% and 23%
- Population Tubulin-Different-Phenotype (%) [1]: 22% and 57%
- Total Cell Count [1]: 163 and 138
- Population Apoptotic (%) [2]: 58% and 53%
- Population Fragmented Nuclei (%) [2]: 17% and 38%
- Population Healthy Nuclei (%) [2]: 69% and 51%
- Population Hoechst High Intensity Objects (%) [2]: 1% and 2%
- Population Membrane Permeable-Phenotype (%) [2]: 0% and 6%
- Population Mitochondria Different-Phenotype (%) [2]: 12% and 14%
- Population Mitotic Cells (%) [2]: 41% and 46%
- Population Normal (%) [2]: 98% and 97%
- Population Pyknosed Nuclei (%) [2]: 13% and 10%
- Population Tubulin-Different-Phenotype (%) [2]: 67% and 77%
- Total Cell Count [2]: 181 and 148
- Population Apoptotic (%) [3]: 55%
- Population Fragmented Nuclei (%) [3]: 11% and 19%
- Population Healthy Nuclei (%) [3]: 77% and 59%
- Population Hoechst High Intensity Objects (%) [3]: 1% and 3%
- Population Membrane Permeable-Phenotype (%) [3]: 0% and 2%
- Population Mitochondria Different-Phenotype (%) [3]: 5% and 11%
- Population Mitotic Cells (%) [3]: 44%
- Population Normal (%) [3]: 98% and 96%
- Population Pyknosed Nuclei (%) [3]: 11% and 20%
- Population Tubulin-Different-Phenotype (%) [3]: 25% and 41%
- Total Cell Count [3]: 156 and 136
- Population Apoptotic (%) [4]: 50% and 42%
- Population Fragmented Nuclei (%) [4]: 17% and 39%
- Population Healthy Nuclei (%) [4]: 72% and 55%
- Population Hoechst High Intensity Objects (%) [4]: 3% and 2%
- Population Membrane Permeable-Phenotype (%) [4]: 0% and 2%
- Population Mitochondria Different-Phenotype (%) [4]: 15% and 12%
- Population Mitotic Cells (%) [4]: 50% and 57%
- Population Normal (%) [4]: 96% and 97%
- Population Pyknosed Nuclei (%) [4]: 10% and 4%
- Population Tubulin-Different-Phenotype (%) [4]: 63% and 85%
- Total Cell Count [4]: 180 and 148
- Population Apoptotic (%) [5]: 66% and 52%
- Population Fragmented Nuclei (%) [5]: 17% and 26%
- Population Healthy Nuclei (%) [5]: 75% and 61%
- Population Hoechst High Intensity Objects (%) [5]: 1%
- Population Membrane Permeable-Phenotype (%) [5]: 1% and 5%
- Population Mitochondria Different-Phenotype (%) [5]: 3% and 13%
- Population Mitotic Cells (%) [5]: 33% and 47%
- Population Normal (%) [5]: 98%
- Population Pyknosed Nuclei (%) [5]: 6% and 12%
- Population Tubulin-Different-Phenotype (%) [5]: 27% and 46%
- Total Cell Count [5]: 180 and 152
- Population Apoptotic (%) [6]: 71% and 75%
- Population Fragmented Nuclei (%) [6]: 21% and 45%
- Population Healthy Nuclei (%) [6]: 71% and 52%
- Population Hoechst High Intensity Objects (%) [6]: 4% and 0%
- Population Membrane Permeable-Phenotype (%) [6]: 0% and 3%
- Population Mitochondria Different-Phenotype (%) [6]: 8%
- Population Mitotic Cells (%) [6]: 28% and 25%
- Population Normal (%) [6]: 95% and 99%
- Population Pyknosed Nuclei (%) [6]: 7% and 2%
- Population Tubulin-Different-Phenotype (%) [6]: 71% and 81%
- Total Cell Count [6]: 203 and 174
